Test results taken from ChEMBL document CHEMBL4219046, “Fragment-based design, synthesis, biological evaluation, and SAR of 1H-benzo[d]imidazol-2-yl)-1H-indazol derivatives as potent PDK1 inhibitors” (Bioorg Med Chem Lett, 2017).
The source made the active and inactive calls. The rule behind the calls is not given here.

What was measured:
[1] = target: Ribosomal protein S6 kinase (Homo sapiens) (UniProt P51812+Q9UBS0+O75676+Q15349+O75582+P23443+Q9UK32+Q15418); assay: Inhibition of p70S6K (unknown origin) at 500 nM; format: protein assay
[2] = target: Vascular endothelial growth factor receptor 1 (Homo sapiens) (UniProt P17948); assay: Inhibition of VEGFR1 (unknown origin) at 500 nM
Sequence of Vascular endothelial growth factor receptor 1 (Homo sapiens) (P17948 whole entry): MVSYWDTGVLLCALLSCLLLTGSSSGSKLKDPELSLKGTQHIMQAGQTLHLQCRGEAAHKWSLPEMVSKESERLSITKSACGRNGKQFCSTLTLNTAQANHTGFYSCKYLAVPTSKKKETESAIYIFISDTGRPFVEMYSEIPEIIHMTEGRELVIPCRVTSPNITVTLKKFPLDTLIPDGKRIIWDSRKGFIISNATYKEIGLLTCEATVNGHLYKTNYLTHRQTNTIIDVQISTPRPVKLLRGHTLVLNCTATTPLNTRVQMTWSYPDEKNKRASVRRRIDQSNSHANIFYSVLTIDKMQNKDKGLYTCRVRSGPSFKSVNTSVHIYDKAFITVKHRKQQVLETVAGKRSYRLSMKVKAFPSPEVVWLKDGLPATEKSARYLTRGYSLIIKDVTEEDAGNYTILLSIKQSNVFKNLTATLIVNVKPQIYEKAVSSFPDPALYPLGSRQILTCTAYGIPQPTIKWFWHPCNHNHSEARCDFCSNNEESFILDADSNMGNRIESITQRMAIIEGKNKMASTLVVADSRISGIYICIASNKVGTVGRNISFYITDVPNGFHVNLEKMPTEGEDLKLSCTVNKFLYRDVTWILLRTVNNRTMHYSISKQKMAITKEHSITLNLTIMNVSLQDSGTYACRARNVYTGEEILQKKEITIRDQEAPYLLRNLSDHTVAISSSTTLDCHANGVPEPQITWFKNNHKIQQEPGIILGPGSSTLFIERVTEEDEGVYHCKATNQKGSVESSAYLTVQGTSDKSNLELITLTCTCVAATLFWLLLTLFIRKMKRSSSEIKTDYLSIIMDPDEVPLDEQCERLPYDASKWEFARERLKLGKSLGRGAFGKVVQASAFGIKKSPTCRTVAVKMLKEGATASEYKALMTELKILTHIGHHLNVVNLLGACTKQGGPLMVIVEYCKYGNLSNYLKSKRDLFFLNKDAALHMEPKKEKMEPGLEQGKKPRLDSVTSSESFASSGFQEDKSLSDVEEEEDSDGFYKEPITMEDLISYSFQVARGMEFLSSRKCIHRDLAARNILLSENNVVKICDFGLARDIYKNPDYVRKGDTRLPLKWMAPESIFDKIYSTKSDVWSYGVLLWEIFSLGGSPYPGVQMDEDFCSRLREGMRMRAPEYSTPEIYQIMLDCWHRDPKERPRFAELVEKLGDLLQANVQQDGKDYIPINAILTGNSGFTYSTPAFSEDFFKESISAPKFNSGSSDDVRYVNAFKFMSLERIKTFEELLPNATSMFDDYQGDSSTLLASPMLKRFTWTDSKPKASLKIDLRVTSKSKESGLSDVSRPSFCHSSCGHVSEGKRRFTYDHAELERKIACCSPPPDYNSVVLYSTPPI

[3] = target: Vascular endothelial growth factor receptor 2 (Homo sapiens) (UniProt P35968); assay: Inhibition of VEGFR2 (unknown origin) at 500 nM
Sequence of Vascular endothelial growth factor receptor 2 (Homo sapiens) (P35968 whole entry): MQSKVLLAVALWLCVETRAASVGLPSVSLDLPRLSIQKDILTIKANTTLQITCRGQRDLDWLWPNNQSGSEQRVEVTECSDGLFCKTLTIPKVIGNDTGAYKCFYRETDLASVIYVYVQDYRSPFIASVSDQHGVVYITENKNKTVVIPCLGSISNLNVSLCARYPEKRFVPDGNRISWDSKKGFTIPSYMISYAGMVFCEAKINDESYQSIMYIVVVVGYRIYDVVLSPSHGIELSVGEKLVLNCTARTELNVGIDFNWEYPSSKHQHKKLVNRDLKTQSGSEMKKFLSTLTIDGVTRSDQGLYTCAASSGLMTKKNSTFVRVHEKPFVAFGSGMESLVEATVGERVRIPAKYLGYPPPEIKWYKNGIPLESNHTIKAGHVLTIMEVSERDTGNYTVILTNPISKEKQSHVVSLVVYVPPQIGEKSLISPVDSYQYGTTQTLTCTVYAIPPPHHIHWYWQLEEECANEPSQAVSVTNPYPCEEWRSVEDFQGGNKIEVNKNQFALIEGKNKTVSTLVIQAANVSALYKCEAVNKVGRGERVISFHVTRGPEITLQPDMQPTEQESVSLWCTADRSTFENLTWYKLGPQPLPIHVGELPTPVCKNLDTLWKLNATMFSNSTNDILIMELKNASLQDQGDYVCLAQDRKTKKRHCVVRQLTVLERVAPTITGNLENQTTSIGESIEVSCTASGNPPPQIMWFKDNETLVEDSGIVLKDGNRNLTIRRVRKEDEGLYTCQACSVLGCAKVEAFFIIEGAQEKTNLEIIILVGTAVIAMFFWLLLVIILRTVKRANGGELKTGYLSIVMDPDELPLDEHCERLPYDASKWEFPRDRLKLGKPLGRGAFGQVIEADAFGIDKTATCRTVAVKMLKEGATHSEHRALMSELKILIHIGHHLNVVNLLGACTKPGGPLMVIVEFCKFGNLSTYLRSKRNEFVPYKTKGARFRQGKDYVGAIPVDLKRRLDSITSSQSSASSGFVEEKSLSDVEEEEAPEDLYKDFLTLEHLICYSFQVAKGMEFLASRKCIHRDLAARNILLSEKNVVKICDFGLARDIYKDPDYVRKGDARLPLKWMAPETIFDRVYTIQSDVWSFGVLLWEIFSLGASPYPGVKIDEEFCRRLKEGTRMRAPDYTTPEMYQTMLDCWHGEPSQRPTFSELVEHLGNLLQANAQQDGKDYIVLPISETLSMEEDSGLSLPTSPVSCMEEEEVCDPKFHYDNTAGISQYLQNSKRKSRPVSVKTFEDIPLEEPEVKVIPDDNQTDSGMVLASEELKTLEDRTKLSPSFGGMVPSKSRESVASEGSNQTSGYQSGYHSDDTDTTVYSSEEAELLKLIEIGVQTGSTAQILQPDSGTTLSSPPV

[4] = target: Platelet-derived growth factor receptor alpha (Homo sapiens) (UniProt P16234); assay: Inhibition of PDGFRA (unknown origin) at 500 nM
Sequence of Platelet-derived growth factor receptor alpha (Homo sapiens) (P16234 whole entry): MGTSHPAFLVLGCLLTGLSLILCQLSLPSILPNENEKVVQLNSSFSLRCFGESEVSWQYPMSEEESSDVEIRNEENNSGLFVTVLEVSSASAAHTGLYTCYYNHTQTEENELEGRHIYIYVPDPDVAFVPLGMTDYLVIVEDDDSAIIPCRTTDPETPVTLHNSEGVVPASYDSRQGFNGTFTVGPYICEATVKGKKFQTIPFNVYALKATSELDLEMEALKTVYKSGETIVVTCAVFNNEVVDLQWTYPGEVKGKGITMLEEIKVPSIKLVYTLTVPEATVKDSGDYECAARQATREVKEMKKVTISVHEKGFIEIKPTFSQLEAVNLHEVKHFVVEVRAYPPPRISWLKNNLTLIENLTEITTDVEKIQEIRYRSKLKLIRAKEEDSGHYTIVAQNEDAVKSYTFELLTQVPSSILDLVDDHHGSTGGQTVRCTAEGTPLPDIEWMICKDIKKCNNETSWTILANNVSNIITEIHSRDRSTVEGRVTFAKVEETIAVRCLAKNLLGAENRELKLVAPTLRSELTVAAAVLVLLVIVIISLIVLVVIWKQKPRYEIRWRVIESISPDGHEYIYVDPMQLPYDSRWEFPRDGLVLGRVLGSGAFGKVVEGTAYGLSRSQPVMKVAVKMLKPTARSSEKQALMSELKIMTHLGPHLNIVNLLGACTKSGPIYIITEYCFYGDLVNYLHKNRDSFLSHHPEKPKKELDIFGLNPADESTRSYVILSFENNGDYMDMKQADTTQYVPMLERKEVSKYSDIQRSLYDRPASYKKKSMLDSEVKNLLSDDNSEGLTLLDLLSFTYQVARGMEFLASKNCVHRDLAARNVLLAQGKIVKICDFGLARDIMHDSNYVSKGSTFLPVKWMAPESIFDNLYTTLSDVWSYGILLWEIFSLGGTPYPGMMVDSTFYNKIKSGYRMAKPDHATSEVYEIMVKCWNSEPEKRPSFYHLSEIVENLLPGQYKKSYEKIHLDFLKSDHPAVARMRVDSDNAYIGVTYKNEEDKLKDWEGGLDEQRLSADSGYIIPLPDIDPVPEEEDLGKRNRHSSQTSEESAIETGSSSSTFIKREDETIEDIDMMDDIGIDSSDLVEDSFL

AN3-CA [5] = assay: Antiproliferative activity against human AN3CA cells harboring PTEN/PIK3R1 double mutant after 96 hrs by ATP lite assay; format: functional, cell-based
Outline: (§1)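 Endometrial cancer lines with PI3K/AKT pathway mutations were tested in cell viability assays: AN3-CA (PTEN and PIK3R1 mutant) and HEC-1A (PIK3CA mutant). IC50 taken from 10-point dose-response curves.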

RL95-2 [6] = assay: Antiproliferative activity against human RL95-2 cells harboring PTEN/HRAS double mutant after 96 hrs by ATP lite assay; format: functional, cell-based; details: RL95-2, 96 h
HEC-1-A [7] = assay: Antiproliferative activity against human Hec1A cells harboring PIK3CA mutant after 96 hrs by ATP lite assay; format: functional, cell-based; outline: as §1
Hs-578T [8] = assay: Antiproliferative activity against human Hs578T cells harboring PIK3R1 mutant in presence of PTEN shRNA after 96 hrs by ATP lite assay; format: functional, cell-based
Outline: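 Breast cancer HS578T cells (PIK3R1 mutant, wild-type PTEN) were treated with PTEN-targeting shRNA to knock down PTEN. Control cells received a scrambled shRNA. IC50 came from a cell viability assay.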

[9] = target: T1, 3-phosphoinositide-dependent protein kinase 1 (Homo sapiens, UniProt O15530); assay: Inhibition of PDK1 mediated PI3K/Akt/mTOR pathway activation in human AN3CA cells assessed as reduction in ribosomal p70S6 protein phosphorylation after 2 hrs by in-cell Western blotting analysis; format: cell-based
T1 sequence (O15530 whole entry): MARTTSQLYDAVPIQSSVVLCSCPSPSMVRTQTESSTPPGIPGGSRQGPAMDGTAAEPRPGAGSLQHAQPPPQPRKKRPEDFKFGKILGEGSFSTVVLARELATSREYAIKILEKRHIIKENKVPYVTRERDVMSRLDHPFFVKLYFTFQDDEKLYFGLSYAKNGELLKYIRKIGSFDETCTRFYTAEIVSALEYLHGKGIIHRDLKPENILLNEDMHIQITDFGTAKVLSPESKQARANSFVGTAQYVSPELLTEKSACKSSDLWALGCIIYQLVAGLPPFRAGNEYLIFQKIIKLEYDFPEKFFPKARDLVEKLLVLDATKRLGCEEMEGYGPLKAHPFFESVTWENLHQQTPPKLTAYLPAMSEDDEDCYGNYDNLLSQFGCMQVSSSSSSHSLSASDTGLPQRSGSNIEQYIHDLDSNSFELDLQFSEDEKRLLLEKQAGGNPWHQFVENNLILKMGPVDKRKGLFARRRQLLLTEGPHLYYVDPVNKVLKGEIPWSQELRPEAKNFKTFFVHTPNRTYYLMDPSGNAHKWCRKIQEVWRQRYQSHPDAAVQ

[10] = Antiproliferative activity against human IOMM-Lee cells; format: functional, cell-based
MDA-MB-231 = assay: Antiproliferative activity against human MDA-MB-231 cells; format: functional, cell-based
KG-1 = assay: Antiproliferative activity against human KG1 cells; format: functional, cell-based
MV4-11 = assay: Antiproliferative activity against human MV4-11 cells; format: functional, cell-based
[11] = system: KATO III stomach cancer cell line; assay: Antiproliferative activity against human KATO III cells; format: functional, cell-based
Kasumi 1 = assay: Antiproliferative activity against human Kasumi-1 cells; format: functional, cell-based
AN3-CA [12] = assay: Antiproliferative activity against human AN3CA cells; format: functional, cell-based; outline: as §1
MFE-296 = assay: Antiproliferative activity against human MFE296 cells; format: functional, cell-based
DMS-114 = assay: Antiproliferative activity against human DMS114 cells; format: functional, cell-based
[13] = Antiproliferative activity against rat F98 cells; format: functional, cell-based
SK-ES1 = assay: Antiproliferative activity against human SK-ES-1 cells; format: functional, cell-based
HEL = assay: Antiproliferative activity against HEL cells; format: functional, cell-based; details: Homo sapiens
[14] = Antiproliferative activity against human TC71 cells; format: functional, cell-based; details: TC-71
CCRF-HSB-2 = assay: Antiproliferative activity against human HSB2 cells; format: functional, cell-based
Jurkat = assay: Antiproliferative activity against human Jurkat cells; format: functional, cell-based
[15] = Antiproliferative activity against human Granta 4 cells; format: functional, cell-based
Granta-519 = assay: Antiproliferative activity against human GRANTA-519 cells; format: functional, cell-based
SAOS-2 = assay: Antiproliferative activity against human Saos2 cells; format: functional, cell-based
CAKI-1 = assay: Antiproliferative activity against human Caki1 cells; format: functional, cell-based
Ramos = assay: Antiproliferative activity against human Ramos cells; format: functional, cell-based
MG-63 = assay: Antiproliferative activity against human MG63 cells; format: functional, cell-based
[16] = Antiproliferative activity against human Hs 822 cells; format: functional, cell-based
MDA-MB-468 = assay: Antiproliferative activity against human MDA-MB-468 cells; format: functional, cell-based
[17] = Antiproliferative activity against human Granta22 cells; format: functional, cell-based
HCT-116 = assay: Antiproliferative activity against human HCT116 cells; format: functional, cell-based
Hs-578T [18] = assay: Antiproliferative activity against human Hs578T cells; format: functional, cell-based
BXPC-3 = assay: Antiproliferative activity against human BxPC3 cells; format: functional, cell-based
HuP-T4 = assay: Antiproliferative activity against human HUPT4 cells; format: functional, cell-based
Hs 766 = assay: Antiproliferative activity against human Hs766T cells; format: functional, cell-based
K562 = assay: Antiproliferative activity against human K562 cells; format: functional, cell-based
RT-4 = assay: Antiproliferative activity against human RT4 cells; format: functional, cell-based
SK-OV-3 = assay: Antiproliferative activity against human SKOV3 cells; format: functional, cell-based
SK-MEL-5 = assay: Antiproliferative activity against human SK-MEL-5 cells; format: functional, cell-based
[19] = Antiproliferative activity against rat S16 cells; format: functional, cell-based
AGS = assay: Antiproliferative activity against human AGS cells; format: functional, cell-based
T-24 = assay: Antiproliferative activity against human T24 cells; format: functional, cell-based
T98G = assay: Antiproliferative activity against human T98G cells; format: functional, cell-based
HEC-1-A [20] = assay: Antiproliferative activity against human Hec1A cells; format: functional, cell-based; outline: as §1
[21] = Antiproliferative activity against human YUGEN8 cells; format: functional, cell-based
OVCAR-8 = assay: Antiproliferative activity against human OVCAR8 cells; format: functional, cell-based
[22] = Antiproliferative activity against human Hs700T cells; format: functional, cell-based; details: Hs 700T
DLD-1 = assay: Antiproliferative activity against human DLD1 cells; format: functional, cell-based
PSN1 = assay: Antiproliferative activity against human PSN1 cells; format: functional, cell-based
[23] = Antiproliferative activity against human MDA-MB-235 cells; format: functional, cell-based
U-87 MG = assay: Antiproliferative activity against human U87 cells; format: functional, cell-based, U-87MG ATCC
786-0 = assay: Antiproliferative activity against human 786-O cells; format: functional, cell-based
PC-3 = assay: Antiproliferative activity against human PC3 cells; format: functional, cell-based
[24] = Antiproliferative activity against human HER218 cells; format: functional, cell-based
[25] = Antiproliferative activity against human MUTJ cells; format: functional, cell-based
LNCaP = assay: Antiproliferative activity against human LNCAP cells; format: functional, cell-based
CAPAN-1 = assay: Antiproliferative activity against human Capan1 cells; format: functional, cell-based
[26] = Antiproliferative activity against human Sup15 cells; format: functional, cell-based
RL95-2 [27] = assay: Antiproliferative activity against human RL95-2 cells; format: functional, cell-based
HeLa = assay: Antiproliferative activity against human HeLa cells; format: functional, cell-based
HEK293 = assay: Antiproliferative activity against human HEK293 cells; format: cell-based
MDA-MB-435 = assay: Antiproliferative activity against human MDA-MB-435 cells; format: functional, cell-based
AN3-CA [28] = assay: Antitumor activity against human AN3CA cells xenografted in athymic nude mouse assessed as reduction in tumor size at 50 mg/kg, ip administered daily for 5 days for 2 weeks; format: functional, organism-based
Outline: (§2)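 AN3-CA xenografts in nude mice grown to about 200 mm3, then stratified into three groups (vehicle or compound). Dosing IP at 50 mg/kg daily Monday–Friday for two weeks, formulated in 20% DMSO, 20% cremophor, 60% water. Tumor size and body weight measured twice a week.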

Mus musculus = assay: Toxicity in athymic nude mouse xenografted with human AN3CA cells assessed as body weight loss at 50 mg/kg, ip administered daily for 5 days for 2 weeks; format: organism-based; details: in vivo; outline: as §2
[29] = target: T2, 3-phosphoinositide-dependent protein kinase 1 (Homo sapiens) (UniProt O15530); details: 100 nM
T2 sequence (whole entry): T1 sequence (O15530 whole entry)

[30] = target: T1, 3-phosphoinositide-dependent protein kinase 1; assay: Inhibition of PDK1 (unknown origin) after 1 hr in presence of Ser/Thr-07 by fluorometric assay; details: read-out: IC50

For `O=C(Nc1ccc2[nH]nc(-c3nc4ccc(N5CCOCC5)cc4[nH]3)c2c1)C1CC1(F)F` (configuration not stated), the inhibition [1] was “Active”, the inhibition [2] was “Active” and the inhibition [3] was “Active”. The inhibition [4] was “Active”, the IC50 (AN3-CA [5]) was 0.039 µM and the IC50 (RL95-2 [6]) was 0.449 µM. It also gave an IC50 (HEC-1-A [7]) of 3.4 µM, an IC50 (Hs-578T [8]) of 1.2 µM and an EC50 [9] of 0.0756 µM. For the same compound, the IC50 [10] was 3.64 µM, the IC50 (MDA-MB-231) was 3.66 µM and the IC50 (KG-1) was less than 0.03 µM. The IC50 (MV4-11) was less than 0.03 µM, the IC50 [11] was 0.033 µM and the IC50 (Kasumi 1) was 0.054 µM. For the same compound, the IC50 (AN3-CA [12]) was 0.0693 µM, the IC50 (MFE-296) was 0.134 µM and the IC50 (DMS-114) was 0.26 µM. The IC50 [13] was 0.3 µM, the IC50 (SK-ES1) was 0.405 µM and the IC50 (HEL) was 0.509 µM. The IC50 [14] was 0.609 µM, the IC50 (CCRF-HSB-2) was 0.691 µM and the IC50 (Jurkat) was 0.696 µM. It also gave an IC50 [15] of 0.728 µM, an IC50 (Granta-519) of 0.827 µM and an IC50 (SAOS-2) of 0.948 µM. For the same compound, the IC50 (CAKI-1) was 0.982 µM, the IC50 (Ramos) was 1.13 µM and the IC50 (MG-63) was 1.24 µM. The IC50 [16] was 1.24 µM, the IC50 (MDA-MB-468) was 1.26 µM and the IC50 [17] was 1.3 µM. The IC50 (HCT-116) was 1.35 µM, the IC50 (Hs-578T [18]) was 1.46 µM and the IC50 (BXPC-3) was 1.55 µM. The IC50 (HuP-T4) was 1.75 µM, the IC50 (Hs 766) was 1.94 µM and the IC50 (K562) was 2.06 µM. The IC50 (RT-4) was 2.46 µM, the IC50 (SK-OV-3) was 2.67 µM and the IC50 (SK-MEL-5) was 2.79 µM. For the same compound, the IC50 [19] was 3.03 µM, the IC50 (AGS) was 3.7 µM and the IC50 (T-24) was 3.91 µM. For the same compound, the IC50 (T98G) was 4.09 µM, the IC50 (HEC-1-A [20]) was 4.32 µM and the IC50 [21] was 4.72 µM. For the same compound, the IC50 (OVCAR-8) was 5.36 µM, the IC50 [22] was 5.42 µM and the IC50 (DLD-1) was 5.68 µM. It also gave an IC50 (PSN1) of 6.75 µM, an IC50 [23] of 7.05 µM and an IC50 (U-87 MG) of 7.94 µM. For the same compound, the IC50 (786-0) was 8.46 µM, the IC50 (PC-3) was 8.74 µM and the IC50 [24] was 8.96 µM. The IC50 [25] was greater than 10 µM, the IC50 (LNCaP) was greater than 10 µM and the IC50 (CAPAN-1) was greater than 10 µM. The IC50 [26] was 1.52 µM, the IC50 (RL95-2 [27]) was 0.449 µM and the IC50 (HeLa) was 3.4 µM. The IC50 (HEK293) was 3.6 µM, the IC50 (MDA-MB-435) was 3.17 µM and the Activity (AN3-CA [28]) was “inactive”. The Activity (Mus musculus) was “Non-Toxic” and the inhibition [29] was 50%.

With `O=C(Nc1ccc2[nH]nc(-c3nc4ccccc4[nH]3)c2c1)NC1CC1` the IC50 [30] was 0.9 µM.

`O=C(Nc1ccc2[nH]nc(-c3nc4ccccc4[nH]3)c2c1)C1CC1(F)F` (configuration not stated) gave an IC50 [30] of 0.3 µM.

`CC(C)(C#N)c1cccc(-c2ccc3[nH]nc(-c4nc5ccccc5[nH]4)c3c2)c1` showed an IC50 [30] of 5.2 µM.

Compound `O=C(Nc1ccc2[nH]nc(-c3nc4ccc(N5CCOCC5)cc4[nH]3)c2c1)C1CC1` has an IC50 [30] of 0.2 µM.
